Experimental findings from ChEMBL document CHEMBL1132151, “Design and structure-activity relationships of potent and selective inhibitors of blood coagulation factor Xa” (J Med Chem, 1999) are described below.

In assay [1] the target is Coagulation factor X (Homo sapiens, UniProt P00742). Nature of the assay: Compound was evaluated for the inhibition of human Coagulation factor Xa.
The target of assay [2] is T1, Prothrombin (Homo sapiens, UniProt P00734). The assay is described as follows: Inhibition of human thrombin. Put shortly:
(§1)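 Preincubated with compound 30 min, then Pefachrome TH at 50 μM final. p-Nitroanilide release followed at 405 nm for 5 min. IC50 from initial velocities; apparent Ki via Cheng-Prusoff, assuming competitive inhibition.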

The target of assay [3] is T2, Serine protease 1 (Bos taurus, UniProt P00760).
T2 sequence (P00760 whole entry): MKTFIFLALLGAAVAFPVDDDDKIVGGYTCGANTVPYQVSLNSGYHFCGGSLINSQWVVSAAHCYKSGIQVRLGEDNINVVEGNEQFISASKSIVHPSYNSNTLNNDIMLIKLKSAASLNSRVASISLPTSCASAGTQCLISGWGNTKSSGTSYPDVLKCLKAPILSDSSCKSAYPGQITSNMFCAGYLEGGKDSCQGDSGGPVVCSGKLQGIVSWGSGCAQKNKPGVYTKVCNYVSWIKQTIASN
The assay is described as follows: Inhibitory activity against bovine pancreatic trypsin. The method in brief:
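Bovine trypsin at 1 nM final, with buffer 0.05 M Tris, 0.15 M NaCl, 0.1% PEG-8000, 0.02 M CaCl2, pH 7.5, room temperature. 30 min compound preincubation, then S-2765 at 250 μM final. 405 nm read continuously for 5 min. IC50 from initial rates; apparent Ki by Cheng-Prusoff, assuming competitive kinetics.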

Assay [4] addresses T3, Vitamin K-dependent protein C (Homo sapiens, UniProt P04070). The assay is described as follows: Compound was evaluated for the inhibition of activated protein C (aPC). The method in brief: (§2)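 Human aPC, final enzyme 1 nM, in 0.05 M Tris, 0.15 M NaCl, 0.1% PEG-8000, 0.02 M CaCl2, pH 7.5. Compound preincubated with enzyme 30 min at room temperature. S-2366 at 500 μM final started the reaction. p-Nitroanilide release read continuously at 405 nm for 5 min, under 10% substrate consumed. IC50 from initial velocities; apparent Ki by Cheng-Prusoff, competitive mechanism assumed.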

The target of assay [5] is Plasminogen (Homo sapiens, UniProt P00747). The assay is described as follows: Compound was evaluated for the inhibition of plasmin. Put shortly:
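Compound preincubated 30 min, then S-2366 at 300 μM final. Continuous 405 nm read over 5 min. Initial velocities gave IC50; apparent Ki from Cheng-Prusoff, assuming competitive mechanism.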

Assay [6] concerns the target Tissue-type plasminogen activator (Homo sapiens, UniProt P00750). The assay is described as follows: Compound was evaluated for the inhibition of Tissue type plasminogen activator (tissue plasminogen activator). The method in brief: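 tPA, final enzyme 1 nM, in 0.05 M Tris, 0.15 M NaCl, 0.1% (w/v) BSA, pH 7.5. Preincubated 30 min with compound at room temperature, then Pefachrome-tPA at 500 μM final added. Release of p-nitroanilide monitored at 405 nm for 5 min. IC50 taken from initial rates; apparent Ki via Cheng-Prusoff, assuming competitive inhibition.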

Assay [7] addresses T1, Prothrombin. Nature of the assay: Compound was evaluated for the inhibition of thrombin. The method in brief:
as §1

Assay [8] concerns the target T3, Vitamin K-dependent protein C. Nature of the assay: Compound was evaluated for the inhibition of Activated protein C (aPC). The method in brief: as §2

Chain of Coagulation factor X (P00742 41-179 limits assumed): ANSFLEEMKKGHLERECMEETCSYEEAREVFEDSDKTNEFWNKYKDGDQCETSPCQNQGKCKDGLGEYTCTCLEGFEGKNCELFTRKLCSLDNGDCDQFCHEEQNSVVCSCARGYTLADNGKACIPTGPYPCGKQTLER
Chain of Coagulation factor X (P00742 235-488 limits assumed): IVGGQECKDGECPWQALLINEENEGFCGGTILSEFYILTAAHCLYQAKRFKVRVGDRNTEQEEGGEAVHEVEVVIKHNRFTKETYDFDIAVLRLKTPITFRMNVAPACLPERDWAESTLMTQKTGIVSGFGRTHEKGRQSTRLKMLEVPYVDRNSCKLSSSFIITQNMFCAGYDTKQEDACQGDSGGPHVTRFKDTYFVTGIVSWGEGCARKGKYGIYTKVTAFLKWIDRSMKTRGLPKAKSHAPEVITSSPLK
Chain of Tissue-type plasminogen activator (P00750 whole entry): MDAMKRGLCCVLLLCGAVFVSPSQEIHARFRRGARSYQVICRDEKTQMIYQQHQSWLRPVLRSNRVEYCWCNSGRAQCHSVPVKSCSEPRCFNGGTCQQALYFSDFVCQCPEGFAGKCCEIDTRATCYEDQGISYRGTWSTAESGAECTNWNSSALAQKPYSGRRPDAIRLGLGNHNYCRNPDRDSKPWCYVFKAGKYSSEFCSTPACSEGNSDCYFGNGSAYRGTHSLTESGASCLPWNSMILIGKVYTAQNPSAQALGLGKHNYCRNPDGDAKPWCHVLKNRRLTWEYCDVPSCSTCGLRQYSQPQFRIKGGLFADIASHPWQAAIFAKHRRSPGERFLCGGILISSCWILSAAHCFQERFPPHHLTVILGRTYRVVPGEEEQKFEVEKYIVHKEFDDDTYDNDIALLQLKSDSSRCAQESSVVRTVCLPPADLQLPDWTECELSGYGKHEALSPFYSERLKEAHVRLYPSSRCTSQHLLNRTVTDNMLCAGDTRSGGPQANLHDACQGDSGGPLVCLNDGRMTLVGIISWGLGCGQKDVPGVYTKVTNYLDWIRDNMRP
T3 sequence (P04070 43-197 limits assumed): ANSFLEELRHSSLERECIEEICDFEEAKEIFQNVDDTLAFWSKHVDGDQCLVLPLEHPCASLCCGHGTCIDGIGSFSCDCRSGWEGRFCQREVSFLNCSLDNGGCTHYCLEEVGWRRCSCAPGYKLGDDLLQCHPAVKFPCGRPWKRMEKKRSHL
T3 sequence (P04070 212-461 limits assumed): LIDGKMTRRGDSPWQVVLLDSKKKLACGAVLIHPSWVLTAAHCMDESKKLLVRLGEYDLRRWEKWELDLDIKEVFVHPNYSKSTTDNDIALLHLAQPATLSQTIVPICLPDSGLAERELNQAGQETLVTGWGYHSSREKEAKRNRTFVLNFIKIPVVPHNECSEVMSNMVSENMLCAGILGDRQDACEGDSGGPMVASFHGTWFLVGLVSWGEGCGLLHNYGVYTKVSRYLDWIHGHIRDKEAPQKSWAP
Chain of Plasminogen (P00747 97-580 limits assumed): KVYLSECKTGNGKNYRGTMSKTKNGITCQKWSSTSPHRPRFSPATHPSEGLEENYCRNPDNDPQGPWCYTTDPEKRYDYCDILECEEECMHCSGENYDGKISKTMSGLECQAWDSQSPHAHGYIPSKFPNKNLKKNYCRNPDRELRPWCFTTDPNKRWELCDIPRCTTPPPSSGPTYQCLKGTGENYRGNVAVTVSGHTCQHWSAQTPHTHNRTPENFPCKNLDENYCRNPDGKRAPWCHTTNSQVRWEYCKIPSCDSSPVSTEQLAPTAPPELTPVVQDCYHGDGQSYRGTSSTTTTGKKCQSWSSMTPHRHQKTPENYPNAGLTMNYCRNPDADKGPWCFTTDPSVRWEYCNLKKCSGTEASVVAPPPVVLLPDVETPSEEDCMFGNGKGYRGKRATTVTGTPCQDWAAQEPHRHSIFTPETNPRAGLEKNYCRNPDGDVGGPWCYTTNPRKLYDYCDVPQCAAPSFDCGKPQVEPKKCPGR
Chain of Plasminogen (P00747 581-810 limits assumed): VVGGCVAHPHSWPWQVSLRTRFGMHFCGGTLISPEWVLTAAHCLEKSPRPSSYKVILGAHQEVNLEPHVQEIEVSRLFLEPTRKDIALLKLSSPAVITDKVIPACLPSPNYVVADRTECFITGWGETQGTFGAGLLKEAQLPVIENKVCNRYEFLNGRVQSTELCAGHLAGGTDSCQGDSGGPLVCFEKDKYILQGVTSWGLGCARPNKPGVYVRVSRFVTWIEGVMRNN

As usually defined, the Ki is the dissociation constant of the complex between target and ligand, obtained from inhibition or displacement. Regarding `COc1ccc2cc(S(=O)(=O)N[C@H]3CCN(Cc4cccc(C(=N)N)c4)C3=O)ccc2c1`, the Ki was 1000 nM in assay [1], 900 nM in assay [2] and > 2900 nM in assay [3].
Consider `N=C(N)c1cccc(CN2C[C@H](NS(=O)(=O)c3ccc4ccccc4c3)C2=O)c1`, for which the Ki was 9900 nM in assay [1], > 4000 nM in assay [2] and > 2900 nM in assay [3].
`COc1ccc2ccc(S(=O)(=O)N[C@H]3CCN(Cc4coc(C(=N)N)c4)C3=O)cc2c1`: the inhibition constant (Ki) in assay [1] was 180 nM; in assay [2] it was > 4000 nM; in assay [3], > 2900 nM.
On to `N=C(N)c1cccc(Cn2cc(CCc3ccc4ccccc4c3)c3ccccc32)c1`, for which the inhibition constant (Ki) was 900 nM in assay [1], > 4000 nM in assay [2] and 2900 nM in assay [3].
`N=C(N)c1cccc(CN2CC[C@H](NS(=O)(=O)c3cccc4ccccc34)C2=O)c1`: the results for the Ki in assay [1], in assay [2] and in assay [3] were 750 nM, > 4000 nM and > 2900 nM, respectively.
Take `CCN([C@H]1CCN(Cc2cccc(C(=N)N)c2)C1=O)S(=O)(=O)c1ccc2ccc(OC)cc2c1`: the figures for the Ki in assay [1], in assay [2] and in assay [3] were 43 nM, 880 nM and 1400 nM, respectively.
For the compound `COc1ccc2ccc(S(=O)(=O)N(Cc3cc[nH]n3)[C@H]3CCN(Cc4cccc(C(=N)N)c4)C3=O)cc2c1`, the Ki turned out to be 21 nM in assay [1], 1080 nM in assay [2] and 1390 nM in assay [3].
For the compound `COc1ccc2ccc(S(=O)(=O)N[C@H]3CCN(Cc4cc(C(=N)N)cs4)C3=O)cc2c1`, the values for the Ki in assay [1], in assay [2] and in assay [3] were 83 nM, 2400 nM and 940 nM, respectively.
On to `COc1ccc2ccc(S(=O)(=O)N(CCC(N)=O)[C@H]3CCN(Cc4cccc(C(=N)N)c4)C3=O)cc2c1`, for which the Ki in assay [1] was 56 nM; in assay [2], 1500 nM; in assay [3], 2000 nM.
For the compound `COc1ccc2ccc(S(=O)(=O)N[C@H]3CCN(Cc4ccnc(C(=N)N)c4)C3=O)cc2c1`, the Ki was determined as 110 nM in assay [1], 2040 nM in assay [2] and 2840 nM in assay [3].
For the compound `CCOc1ccc2ccc(S(=O)(=O)N[C@H]3CCN(Cc4cccc(C(=N)N)c4)C3=O)cc2c1`, the Ki was 280 nM in assay [1], 1900 nM in assay [2] and > 2900 nM in assay [3].
For `COc1ccc2ccc(S(=O)(=O)N(CC(N)=O)[C@H]3CCN(Cc4cccc(C(=N)N)c4)C3=O)cc2c1`, the inhibition constant (Ki) is 25 nM in assay [1], 1440 nM in assay [2] and 1000 nM in assay [3].
In the case of `N=C(N)c1cccc(CN2CC[C@H](NS(=O)(=O)c3ccc4ccc(N)cc4c3)C2=O)c1`, the Ki in assay [1] is 120 nM; in assay [2], 2600 nM; in assay [3] it was 1300 nM.
In the case of `COc1ccc2ccc(S(=O)(=O)N[C@H]3CCN(Cc4cccc(C(=N)N)c4)C3=O)cc2c1`, the inhibitory constant (Ki) was 1200 nM in assay [4], 4700 nM in assay [5] and > 10000 nM in assay [6].
As to `N=C(N)c1cccc(CN2CC[C@H](NS(=O)(=O)c3ccc4ccc(O)cc4c3)C2=O)c1`, the values for the inhibition constant Ki in assay [1], in assay [2] and in assay [3] were 500 nM, > 4000 nM and > 2900 nM, respectively.
The like results for `Cc1ccc2ccc(S(=O)(=O)N[C@H]3CCN(Cc4cccc(C(=N)N)c4)C3=O)cc2c1` were, in that order, 100 nM, 1340 nM and 1100 nM.
For `CNc1ccc2ccc(S(=O)(=O)N[C@H]3CCN(Cc4cccc(C(=N)N)c4)C3=O)cc2c1`, the inhibitory constant (Ki) was 250 nM in assay [1], > 4000 nM in assay [2] and 1500 nM in assay [3].
Regarding `N=C(N)c1cccc(CN2CCCC[C@H](NS(=O)(=O)c3ccc4ccccc4c3)C2=O)c1`, the inhibitory constant (Ki) is 7000 nM in assay [1], > 4000 nM in assay [2] and > 2900 nM in assay [3].
For `N=C(N)c1cccc(CN2CC[C@H](NS(=O)(=O)c3ccc(Oc4ccccc4)cc3)C2=O)c1`, the inhibitory constant (Ki) was 380 nM in assay [1], > 4000 nM in assay [2] and > 2900 nM in assay [3].
As for `N=C(N)c1cccc(CN2CCC[C@H](NS(=O)(=O)c3ccc4ccccc4c3)C2=O)c1`, the Ki in assay [1] is 1300 nM; in assay [2] it was > 4000 nM; in assay [3], > 2900 nM.
For the compound `COc1ccc2ccc(S(=O)(=O)N(C)[C@H]3CCN(Cc4csc(C(=N)N)c4)C3=O)cc2c1`, the Ki in assay [4] came to 2400 nM; in assay [5], 4400 nM; in assay [6], 8600 nM; in assay [7], 1000 nM; in assay [3], 530 nM.
As for `N=C(N)c1cccc(CN2CC[C@H](NS(=O)(=O)c3ccc4ccccc4c3)C2=O)c1`, the Ki in assay [8] was 7000 nM; in assay [5], 4700 nM; in assay [6] it was > 10000 nM; in assay [2], > 4000 nM; in assay [3] it was 2900 nM.
